Reference: ChEMBL document CHEMBL1126841, “Synthesis and structure-activity relationships of 1-acyl-4-((2-methyl-3-pyridyl)cyanomethyl)piperazines as PAF antagonists” (J Med Chem, 1993)

Assays:
[1] = target: Platelet-activating factor receptor (Mus musculus) (UniProt Q62035); assay: Dose required to inhibit PAF-induced mortality by 50% in mice; format: functional; details: Mus sp.
Procedure, shortened: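 Male Swiss mice (22-26 g), groups of 10; test compound given po (20 mL/kg), controls 1% Tween 80. 60 min later, C18-PAF 100 µg/kg plus propanolol 1 mg/kg injected into a lateral tail vein. Mortality scored 2 h after PAF; % inhibition vs controls. ID50 from linear regression of one curve, ≥4 points. Initial dose 3 mg/kg; further doses only if >50% inhibition.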

[2] = target: Platelet-activating factor receptor (Rattus norvegicus) (UniProt P46002); assay: Intravenous dose required to reduce the arterial blood pressure caused by PAF by 50% in rats; format: functional
Platelet-activating factor receptor (Rattus norvegicus), sequence (P46002 whole entry): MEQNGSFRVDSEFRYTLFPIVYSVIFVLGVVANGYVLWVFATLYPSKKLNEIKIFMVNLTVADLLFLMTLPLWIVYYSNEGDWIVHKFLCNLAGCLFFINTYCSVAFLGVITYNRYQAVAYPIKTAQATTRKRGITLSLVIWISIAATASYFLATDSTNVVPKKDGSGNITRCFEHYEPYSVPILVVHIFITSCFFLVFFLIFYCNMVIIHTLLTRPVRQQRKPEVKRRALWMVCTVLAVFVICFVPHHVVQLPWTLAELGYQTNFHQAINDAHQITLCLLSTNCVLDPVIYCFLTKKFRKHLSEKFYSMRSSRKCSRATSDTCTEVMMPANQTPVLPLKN
Procedure, shortened: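 Male Sprague-Dawley rats (180-220 g) under pentobarbital anesthesia (50 mg/kg ip); carotid blood pressure recorded. Compound in saline given iv (femoral vein) 3 min before PAF 0.5 µg/kg iv; controls got vehicle. % inhibition of hypotension vs controls. ID50 from linear regression of one curve, ≥4 doses, each the mean of ≥2 independent experiments.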

Platelet-activating factor receptor (Mus musculus), sequence (Q62035 whole entry): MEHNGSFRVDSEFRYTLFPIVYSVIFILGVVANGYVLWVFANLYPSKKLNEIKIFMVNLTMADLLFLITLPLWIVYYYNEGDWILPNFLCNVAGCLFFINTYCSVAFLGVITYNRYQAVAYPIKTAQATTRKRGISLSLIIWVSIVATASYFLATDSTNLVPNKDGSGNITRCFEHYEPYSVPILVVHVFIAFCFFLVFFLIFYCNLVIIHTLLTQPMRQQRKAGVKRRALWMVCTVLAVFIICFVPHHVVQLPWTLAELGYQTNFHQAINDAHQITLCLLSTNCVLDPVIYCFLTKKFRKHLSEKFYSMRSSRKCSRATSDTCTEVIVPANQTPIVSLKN

SMILES	ID50 [1] [mg/kg]	ID50 [2] [mg/kg]
Cc1ncccc1C(C#N)N1CCN(C(=O)CC(NC(=O)c2cccnc2O)c2ccccc2)CC1 (stereo not drawn)	> 3	0.12
Cc1ncccc1C(C#N)N1CCN(C(=O)CC(NC(=O)c2ncccc2O)c2ccccc2)CC1 (stereo not drawn)	3	0.036
Cc1ncccc1C(C#N)N1CCN(C(=O)[C@@H](C)NC(c2ccccc2)c2ccccc2)CC1 (stereo partly drawn)	> 3	–
COC(=O)NC(CC(=O)N1CCN(C(C#N)c2cccnc2C)CC1)c1ccc(C(F)(F)F)cc1 (stereo not drawn)	1.6	0.014
Cc1ncccc1C(CO)N1CCN(C(=O)CC(c2ccccc2)c2ccccc2)CC1 (stereo not drawn)	> 3	–
CC(=O)N(CC(=O)N1CCN(C(C#N)c2cccnc2C)CC1)C(c1ccccc1)c1ccccc1 (stereo not drawn)	2	0.039
Cc1ncccc1C(C#N)N1CCN(C(=O)CN(C=O)C(c2ccccc2)c2ccccc2)CC1 (stereo not drawn)	1.5	0.016
Cc1ncccc1C(C#N)N1CCN(C(=O)CC(c2ccccc2)N(Cc2ccccc2)Cc2ccccc2)CC1 (stereo not drawn)	> 3	0.068
Cc1ncccc1C(C#N)N1CCN(C(=O)/C=C(/c2ccccc2)C(F)(F)F)CC1 (stereo not drawn)	> 3	–
Cc1ncccc1C(C#N)N1CCN(C(=O)CC(c2ccccc2)N2CCCC2=O)CC1 (stereo not drawn)	0.13	0.026
Cc1ncccc1C(C#N)N1CCN(C(=O)/C=C(\c2ccccc2)C(F)(F)F)CC1 (stereo not drawn)	> 3	0.12
Cc1ncccc1C(C#N)N1CCN(C(=O)CC(c2ccccc2)n2cccc2)CC1 (stereo not drawn)	1	0.014
Cc1ncccc1C(C#N)N1CCN(C(=O)CC(NC(=O)N2CCCC2)c2ccccc2)CC1 (stereo not drawn)	0.97	0.055
Cc1ncccc1C(C#N)N1CCN(C(=O)CC(c2ccccc2)N2CCOC2=O)CC1 (stereo not drawn)	1	0.029
Cc1ncccc1C(C#N)N1CCN(C(=O)CCC(c2ccccc2)c2ccccc2)CC1 (stereo not drawn)	> 3	0.028
Cc1ncccc1C(C#N)N1CCN(C(=O)CC(NS(C)(=O)=O)c2ccccc2)CC1 (stereo not drawn)	1	0.017
Cc1ncccc1C(C#N)N1CCN(C(=O)CC(NC(=O)c2ccccc2)c2ccccc2)CC1 (stereo not drawn)	> 3	0.056
Cc1ncccc1C(C#N)N1CCN(C(=O)CC(NC(=O)Oc2ccccc2)c2ccccc2)CC1 (stereo not drawn)	> 3	0.036
Cc1ncccc1C(C#N)N1CCN(C(=O)CNC2c3ccccc3-c3ccccc32)CC1 (stereo not drawn)	> 3	0.085
Cc1ncccc1C(C#N)N1CCN(C(=O)CC(O)(c2ccccc2)C(F)(F)F)CC1 (stereo not drawn)	0.44	0.013
Cc1ncccc1C(C#N)N1CCN(C(=O)[C@H](C)NC(c2ccccc2)c2ccccc2)CC1 (stereo partly drawn)	1.6	0.025
Cc1ncccc1C(C#N)N1CCN(C(=O)CC(NCc2ccccc2)c2ccccc2)CC1 (stereo not drawn)	1.2	0.035

SMILES	ID50 [1] [mg/kg]	ID50 [2] [mg/kg]
Cc1ncccc1C(C#N)N1CCN(C(=O)CC(NCc2cccnc2)c2ccccc2)CC1 (stereo not drawn)	> 3	0.029
CCOC(=O)C(CC(=O)N1CCN(C(C#N)c2cccnc2C)CC1)(c1ccccc1)c1ccccc1 (stereo not drawn)	> 3	0.12
Cc1ncccc1C(C#N)N1CCN(C(=O)CN(C(c2ccccc2)c2ccccc2)S(C)(=O)=O)CC1 (stereo not drawn)	> 3	0.083
Cc1ncccc1C(C#N)N1CCN(C(=O)CC(O)(c2ccccc2)c2ccccc2)CC1 (stereo not drawn)	0.69	0.039
Cc1ncccc1C(C#N)N1CCN(C(=O)CC(c2ccccc2)N2CCCS2(=O)=O)CC1 (stereo not drawn)	> 3	0.048
CCc1ncccc1C(C#N)N1CCN(C(=O)CNC(c2ccccc2)c2ccccc2)CC1 (stereo not drawn)	0.7	0.063
Cc1ncccc1C(C#N)N1CCN(C(=O)CSC(c2ccccc2)c2ccccc2)CC1 (stereo not drawn)	> 3	0.058
CCOC(=O)NC(CC(=O)N1CCN(C(C#N)c2cccnc2C)CC1)c1ccccc1 (stereo not drawn)	0.23	0.025
Cc1ncccc1C(C#N)N1CCN(C(=O)CC(c2ccccc2)C(F)(F)F)CC1 (stereo not drawn)	> 3	0.023
COC(=O)N(C)C(CC(=O)N1CCN(C(C#N)c2cccnc2C)CC1)c1ccccc1 (stereo not drawn)	2	0.036
Cc1ncccc1C(C#N)N1CCN(C(=O)CC(c2ccccc2)N2CCCC2)CC1 (stereo not drawn)	–	0.22
CNC(CC(=O)N1CCN(C(C#N)c2cccnc2C)CC1)c1ccccc1 (stereo not drawn)	3	0.067
Cc1ncccc1C(C#N)N1CCN(C(=O)CON=C(c2ccccc2)c2ccccc2)CC1 (stereo not drawn)	> 3	0.071
Cc1ncccc1C(C#N)N1CCN(C(=O)CC(C)c2ccccc2)CC1 (stereo not drawn)	> 3	0.039
Cc1ncccc1C(C#N)N1CCN(C(=O)COC(c2ccccc2)c2ccccc2)CC1 (stereo not drawn)	> 3	0.048
Cc1ncccc1C(C#N)N1CCN(C(=O)CC(O)(c2ccccc2)c2cccnc2)CC1 (stereo not drawn)	1	0.042
COC(=O)N(Cc1ccccc1)C(CC(=O)N1CCN(C(C#N)c2cccnc2C)CC1)c1ccccc1 (stereo not drawn)	3	0.066
Cc1ncccc1C(C#N)N1CCN(C(=O)CS(=O)(=O)C(c2ccccc2)c2ccccc2)CC1 (stereo not drawn)	> 3	0.11
Cc1ncccc1C(C#N)N1CCN(C(=O)CC(NC(=O)OC(C)(C)C)c2ccccc2)CC1 (stereo not drawn)	1.2	0.049
Cc1ncccc1C(C#N)N1CCN(C(=O)CC(NS(=O)(=O)c2ccccc2)c2ccccc2)CC1 (stereo not drawn)	> 3	0.04
Cc1ncccc1C(C#N)N1CCN(C(=O)CC(NC(=O)c2cccnc2)c2ccccc2)CC1 (stereo not drawn)	0.41	0.029
Cc1ncccc1C(C#N)N1CCN(C(=O)CC(NC(=O)OCC(C)C)c2ccccc2)CC1 (stereo not drawn)	> 3	0.017

SMILES	ID50 [1] [mg/kg]	ID50 [2] [mg/kg]
Cc1ncccc1C(C#N)N1CCN(C(=O)CC(NC(=O)OCc2ccccc2)c2ccccc2)CC1 (stereo not drawn)	> 3	0.018
CCOC(=O)C(c1cccnc1C)N1CCN(C(=O)CC(c2ccccc2)c2ccccc2)CC1 (stereo not drawn)	> 30	–
Cc1ncccc1C(C#N)N1CCN(C(=O)CC(NC(N)=O)c2ccccc2)CC1 (stereo not drawn)	> 3	–
Cc1ncccc1C(C#N)N1CCN(C(=O)CNC(C)(c2ccccc2)c2ccccc2)CC1 (stereo not drawn)	> 3	0.057
Cc1ncccc1C(C#N)N1CCN(C(=O)CC(N)c2ccccc2)CC1 (stereo not drawn)	> 3	0.92
Cc1ncccc1C(C#N)N1CCN(C(=O)C(C)(C)C(F)(c2ccccc2)c2ccccc2)CC1 (stereo not drawn)	> 3	0.34
Cc1ncccc1C(C#N)N1CCN(C(=O)CC(c2ccccc2)c2ccccc2)CC1 (stereo not drawn)	0.9	0.015
Cc1ncccc1C(C#N)N1CCN(C(=O)CC(O)(c2ccc(F)cc2)c2ccc(F)cc2)CC1 (stereo not drawn)	> 3	0.051
C#CC(c1cccnc1C)N1CCN(C(=O)CNC(c2ccccc2)c2ccccc2)CC1 (stereo not drawn)	> 3	–
CO/N=C(/C)C(c1cccnc1C)N1CCN(C(=O)CC(c2ccccc2)c2ccccc2)CC1 (stereo not drawn)	> 3	–
Cc1ncccc1C(C#N)N1CCN(C(=O)[C@H](CO)NC(c2ccccc2)c2ccccc2)CC1 (stereo partly drawn)	2.4	0.02
Cc1ncccc1C(C#N)N1CCN(C(=O)C[S+]([O-])C(c2ccccc2)c2ccccc2)CC1 (stereo not drawn)	> 3	0.034
CC(=O)NC(CC(=O)N1CCN(C(C#N)c2cccnc2C)CC1)c1ccccc1 (stereo not drawn)	0.09	0.035
Cc1ncccc1C(C#N)N1CCN(C(=O)CC(C)(O)c2ccccc2)CC1 (stereo not drawn)	> 3	0.029
CNC(=O)C(CC(=O)N1CCN(C(C#N)c2cccnc2C)CC1)c1ccccc1 (stereo not drawn)	0.78	0.05
Cc1ncccc1C(C#N)N1CCN(C(=O)C=C(c2ccccc2)c2ccccc2)CC1 (stereo not drawn)	2.2	0.038
Cc1ncccc1C(C#N)N1CCN(C(=O)CCNC(c2ccccc2)c2ccccc2)CC1 (stereo not drawn)	0.62	0.044
C#CCNC(CC(=O)N1CCN(C(C#N)c2cccnc2C)CC1)c1ccccc1 (stereo not drawn)	3	–
Cc1ncccc1C(C#N)N1CCN(C(=O)CNC(c2ccc(F)cc2)c2ccc(F)cc2)CC1 (stereo not drawn)	3	0.049
C=CCNC(CC(=O)N1CCN(C(C#N)c2cccnc2C)CC1)c1ccccc1 (stereo not drawn)	1	–
